The test system of test [1] is Mycobacterium tuberculosis. Nature of the test: Inhibition of multidrug resistance efflux pump in Mycobacterium tuberculosis H37Rv assessed as reduction in amikacin MIC at 128 ug/ml after 7 days by two-dimensional broth microdilution checkerboard assay. For orientation: Broth dilution looks for growth in wells or tubes with falling amounts of substance.
Test [2] relates to Mycobacterium tuberculosis. Nature of the test: Inhibition of multidrug resistance efflux pump in Mycobacterium tuberculosis H37Rv assessed as rifampin MIC at 0.23 ug/ml after 7 days by two-dimensional broth microdilution checkerboard assay. Conditions: 168 h. The essentials: (§1)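 M. tuberculosis H37Rv ATCC27294. MICs of INH, RIF, AMK, OFX and EtBr were determined alone and with sub-inhibitory concentrations of test compound by two-dimensional broth microdilution checkerboard. Where a compound's MIC was not determinable, the highest concentration still allowing growth was taken as ½ MIC. FIC = MIC in combination / MIC alone. FIC ≤0.25 was scored as synergism and ≥2 as antagonism.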

In test [3] the test system is Mycobacterium tuberculosis. The experiment in a line: Inhibition of multidrug resistance efflux pump in Mycobacterium tuberculosis H37Rv assessed as amikacin MIC at 3.75 ug/ml after 7 days by two-dimensional broth microdilution checkerboard assay. Conditions: 168 h. The essentials:
as §1

In test [4] the test system is Mycobacterium tuberculosis. The experiment in a line: Inhibition of multidrug resistance efflux pump in Mycobacterium tuberculosis H37Rv assessed as amikacin MIC at 1.88 ug/ml after 7 days by two-dimensional broth microdilution checkerboard assay. To be noted: 168 h. The essentials: as §1
Test [5] deals with Mycobacterium tuberculosis. Nature of the test: Inhibition of multidrug resistance efflux pump in Mycobacterium tuberculosis H37Rv assessed as amikacin MIC at 0.12 ug/ml after 7 days by two-dimensional broth microdilution checkerboard assay. To be noted: 168 h. The essentials: as §1
For test [6], the system named is Mycobacterium tuberculosis. The experiment in a line: Inhibition of multidrug resistance efflux pump in Mycobacterium tuberculosis H37Rv assessed as ofloxacin MIC at 7.5 ug/ml after 7 days by two-dimensional broth microdilution checkerboard assay. To be noted: 168 h. The essentials: (§2)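 M. tuberculosis H37Rv two-dimensional broth microdilution checkerboard. MICs of INH, RIF, AMK, OFX or EtBr were determined without and with graded sub-inhibitory compound concentrations, starting at ½ MIC. Where MIC was undeterminable, the highest concentration still permitting growth was taken as ½ MIC. FIC = MIC of antibacterial in combination / MIC alone. FIC ≤0.25 was scored as synergism and ≥2 as antagonism.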

In test [7] the test system is Mycobacterium tuberculosis. Nature of the test: Inhibition of multidrug resistance efflux pump in Mycobacterium tuberculosis H37Rv assessed as ofloxacin MIC at 0.23 ug/ml after 7 days by two-dimensional broth microdilution checkerboard assay. Conditions: 168 h. The essentials:
as §1

Test [8] deals with Mycobacterium tuberculosis. Nature of the test: Inhibition of multidrug resistance efflux pump in Mycobacterium tuberculosis H37Rv assessed as ethidium bromide MIC at 3.75 ug/ml after 7 days by two-dimensional broth microdilution checkerboard assay. To be noted: 168 h. The essentials:
as §1

Test [9] relates to Mycobacterium tuberculosis. The experiment in a line: Inhibition of multidrug resistance efflux pump in Mycobacterium tuberculosis H37Rv assessed as reduction in isoniazid MIC at 7.5 ug/ml after 7 days by two-dimensional broth microdilution checkerboard assay. The essentials: as §2
The subject of test [10] is Mycobacterium tuberculosis. The experiment in a line: Inhibition of multidrug resistance efflux pump in Mycobacterium tuberculosis H37Rv assessed as reduction in rifampin MIC at 7.5 ug/ml after 7 days by two-dimensional broth microdilution checkerboard assay. The essentials:
as §2

Test [11] deals with Mycobacterium tuberculosis. Nature of the test: Inhibition of multidrug resistance efflux pump in Mycobacterium tuberculosis H37Rv assessed as reduction in ofloxacin MIC at 7.5 ug/ml after 7 days by two-dimensional broth microdilution checkerboard assay. The essentials: as §2
For test [12], the system named is Mycobacterium tuberculosis. The experiment in a line: Inhibition of multidrug resistance efflux pump in Mycobacterium tuberculosis H37Rv assessed as rifampin MIC at 7.5 ug/ml after 7 days by two-dimensional broth microdilution checkerboard assay. Conditions: 168 h. The essentials: as §2
Test [13] concerns Mycobacterium tuberculosis. Nature of the test: Inhibition of multidrug resistance efflux pump in Mycobacterium tuberculosis H37Rv assessed as ofloxacin MIC at 2 ug/ml after 7 days by two-dimensional broth microdilution checkerboard assay. To be noted: 168 h.
Test [14] concerns Mycobacterium tuberculosis. The experiment in a line: Inhibition of multidrug resistance efflux pump in Mycobacterium tuberculosis H37Rv assessed as isoniazid MIC at 2 ug/ml after 7 days by two-dimensional broth microdilution checkerboard assay. To be noted: 168 h.
Test [15] deals with Mycobacterium tuberculosis. The experiment in a line: Inhibition of multidrug resistance efflux pump in Mycobacterium tuberculosis H37Rv assessed as rifampin MIC at 2 ug/ml after 7 days by two-dimensional broth microdilution checkerboard assay. Conditions: 168 h.
The test system of test [16] is Mycobacterium tuberculosis. Nature of the test: Inhibition of multidrug resistance efflux pump in Mycobacterium tuberculosis H37Rv assessed as rifampin MIC at 1 ug/ml after 7 days by two-dimensional broth microdilution checkerboard assay. Conditions: 168 h. The essentials: as §2

Where only a bound is given, the exact number is not on record here.

As usually defined, the MIC is the least concentration at which growth counts as inhibited.

In the case of `CN1CCCCC1CCn1ccc2ccc(Br)cc21` (racemic), the “fold change (FC)” value in [1] is recorded as more than 128.
Regarding `CSc1ccc2c(c1)N(CCC1CCCCN1C)c1ccccc1S2` (stereo unspecified) [THIORIDAZINE], the MIC in test [2] was 1 µg/mL; in test [3], 1 µg/mL; in test [4] it was 1 µg/mL; in test [5], 1 µg/mL; in [6] it was less than 0.0156 µg/mL; in [7], 1 µg/mL. The MIC in [8] is 3.12 µg/mL; in test [12] it was less than 0.0156 µg/mL. Moreover, the figures for the “fold change (FC)” value in test [9], in test [10] and in test [11] were more than 128, more than 64 and more than 128, respectively.
For `CN1CCCCC1CCn1c2ccccc2c2ccccc21` (racemic), the MIC worked out at 1 µg/mL in test [13], 0.1 µg/mL in [14], 1 µg/mL in test [15] and 1 µg/mL in test [16].

The values above are taken from ChEMBL document CHEMBL3593164, “Rational Design and Synthesis of Thioridazine Analogues as Enhancers of the Antituberculosis Therapy” (J Med Chem, 2015).
